Experimental data from paper PMC3288683 (Bioconjugate Chemistry, 2012).

Assays:
SH-SY5Y cells [1] = test: live cell co-localization with RFP-labeled Rab5 in early endosomes; assay type: cell-based, human; settings: 0.1 μM, 1 h at 37°C, intensities along the x-axis, Amira 5 software
SH-SY5Y cells [2] = test: Vybrant MTT Cell Proliferation Assay; assay type: cell-based, human; settings: SH-SY5Y cells, 0.1, 0.5 and 1 μM, 12 h at 37°C, absorbance at 540 nm
Outline: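 SH-SY5Y cells, maintained in 1:1 DMEM:F12 with 10% FBS at 37°C under 5% CO2, seeded at 2 × 10^4 cells/well and grown overnight in phenol red-free DMEM:F12. Exposed to test compound (0.1, 0.5, 1 μM) for 12 h at 37°C, then to MTT 1 mg/mL for 4 h. Formazan dissolved in Me2SO; absorbance read at 540 nm against untreated control cells.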

CHO-K1 cells [3] = test: comparative uptake study by confocal microscopy, negative control cells; assay type: cell-based, Chinese hamster
CHO-K1 cells [4] = test: specificity of uptake by flow cytometry, negative control cells; assay type: cell-based, Chinese hamster; settings: all concentrations (0.1, 0.2, 0.35, 0.5 μM), 6 h at 37°C
SH-SY5Y cells [5] = test: time course of agent uptake by confocal microscopy; assay type: cell-based, human; settings: 0.1 μM, 37°C
SH-SY5Y cells [6] = test: specificity of uptake by flow cytometry; assay type: cell-based, human; settings: 0.1 μM, 6 h at 37°C, three replicate experiments
SH-SY5Y cells [7] = test: comparative uptake study by confocal microscopy; assay type: cell-based, human; settings: 0.1 μM, 4 h at 37°C, 3 fields per slide

Compound	overlap of AlexaFluor 488 intensity with RFP-labeled Rab5 intensity (SH-SY5Y cells [1]) [%]	cellular toxicity (MTT cell viability) (SH-SY5Y cells [2])	uptake in CHO-K1 cells relative to SH-SY5Y cells (CHO-K1 cells [3]; 0.1 μM, 4 h at 37°C, confocal microscopy, 3 fields per slide)	non-specific uptake in control cell-line CHO-K1 (CHO-K1 cells [3]; conclusion, in words)	specificity ratio (WT4879 vs WT4786 uptake) (CHO-K1 cells [4])	time course of uptake intensity (SH-SY5Y cells [5]; 0-12 h, ImageJ, three regions of interest)	uptake at 0.25 and 0.5 h (SH-SY5Y cells [5]; data not shown)	uptake after 1 h (SH-SY5Y cells [5]; uniformly distributed in the cytoplasm)	uptake of WT4879 relative to WT4786 (ratio of specific over non-specific uptake) (SH-SY5Y cells [6])	uptake in SH-SY5Y cells relative to the specific WT4879 (SH-SY5Y cells [7])
Cc1cn(CC(=O)N(CCNC(=O)CN(CCNC(=O)CN(CCNC(=O)CN(CCNC(=O)CN(CCNC(=O)CN(CCNC(=O)CN(CCNC(=O)CN(CCNC(=O)CN(CCNC(=O)COCCOCCNC(=O)[C@H](CO)NC(=O)[C@H](Cc2ccccc2)N(C)C(=O)CNC(=O)[C@@H](C)NC(=O)[C@@H](N)Cc2ccc(O)cc2)C(=O)Cn2ccc(N)nc2=O)C(=O)Cn2cnc3c(N)ncnc32)C(=O)Cn2cc(C)c(=O)[nH]c2=O)C(=O)Cn2cnc3c(=O)[nH]c(N)nc32)C(=O)Cn2cnc3c(=O)[nH]c(N)nc32)C(=O)Cn2cc(C)c(=O)[nH]c2=O)C(=O)Cn2cnc3c(=O)[nH]c(N)nc32)C(=O)Cn2ccc(N)nc2=O)CC(=O)NCCN(CC(=O)NCCN(CC(=O)NCCN(CC(=O)NCCOCCOCC(=O)N[C@@H](CSC2CC(=O)N(CCCCCNC(=O)c3ccc(-c4c5ccc(=N)c(S(=O)(=O)O)c-5oc5c(S(=O)(=O)O)c(N)ccc45)c(C(=O)O)c3)C2=O)C(=O)O)C(=O)Cn2ccc(N)nc2=O)C(=O)Cn2cnc3c(N)ncnc32)C(=O)Cn2ccc(N)nc2=O)c(=O)[nH]c1=O (stereo partly drawn) [WT4879, Tyr-D-Ala-Gly-N-MePhe-Ser-AEEA-CAT GGT GCT CAC-AEEA-Cys-AlexaFluor488]	> 95	No cellular toxicity was observed	~ 21%	minimal non-specific uptake	1 ± 0.3	increased with time up to 4 h, leveling off thereafter	No significant uptake	taken up strongly	~ 5 fold	–
Ala-D-Ala-Gly-N-MePhe-Ser-AEEA-CAT GGT GCT CAC-AEEA-Cys-AlexaFluor488 [WT4786]	–	–	–	–	–	–	–	–	–	~ 20%
